Compounds with a hit are over-represented: about 4% of the library has one in this group of screens.
OX1R antag-1: antagonists of human orexin 1 receptor. CHO/OX1R cells, Fluo-8 calcium fluorescence, orexin A. inhibition, % at 5 µM. hit rate 0.43% among 330,000;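 active = inhibition above its plate's threshold, mean inhibition of all tested compounds on the plate plus 3 SD, cut at about 37% in these data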;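 also: 0% = orexin A challenge wells and 100% = SB-334867-A antagonist wells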
TAAR1 antag: human TAAR1 antagonism; Q96RJ0; CHO RD-HGA16 TAAR1, Fluo-8 calcium fluorescence, antagonist; inhibition, % at 3 µM; hit rate 1.5% among 360,000;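 active = inhibition above a per-plate cutoff, the mean inhibition of test compounds on that plate plus 3 SD, cut at about 49% in these data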;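 also: 0% = DMSO plus EC80 beta-PEA response and 100% = DMSO alone without agonist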
Target sequence (Q96RJ0 whole entry, looked up): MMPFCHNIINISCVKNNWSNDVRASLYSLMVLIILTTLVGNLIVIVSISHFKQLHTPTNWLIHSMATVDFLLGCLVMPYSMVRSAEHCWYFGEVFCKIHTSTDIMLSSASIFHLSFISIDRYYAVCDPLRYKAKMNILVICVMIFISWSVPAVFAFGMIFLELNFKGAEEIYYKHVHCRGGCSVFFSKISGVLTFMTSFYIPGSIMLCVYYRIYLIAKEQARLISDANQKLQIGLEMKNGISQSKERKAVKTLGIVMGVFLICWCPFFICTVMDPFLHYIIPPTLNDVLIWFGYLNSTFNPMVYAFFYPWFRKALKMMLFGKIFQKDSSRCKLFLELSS
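System: CHO RD-HGA16 cells bearing hTAAR1. Reagent: EC80 β-phenethylamine stimulus. Schedule: seeding 17-24 h prior, 75-min 37 °C, 30-min RT dye loading. Signal: Fluo-8 intracellular calcium dye fluorescence, real-time kinetic reads. Read-out: % inhibition from peak post-agonist over basal fluorescence ratio. Benchmarks: vehicle wells and EC80 agonist wells. Replicates: n of 1.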
CHO parental Ca: counter-screen: ATP calcium response change in parental CHO cells. hit rate 0.63% among 330,000. inhibition, % at 5.6 µM. AID 463079. parental CHO-K1, ATP-induced calcium, Fluo-8 fluorescence;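 active = inhibition above that plate's mean sample inhibition plus 3 SD, cut at about 26% in these data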;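 also: 0% = ATP-challenged DMSO wells and 100% = DMSO wells without ATP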
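Material: parental CHO cells / Compound: single nominal dose of 5.6 µM per compound / Signal: Fluo-8 fluorescence / Replicates: singlicate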
TAAR1 agonist: human TAAR1 agonism | Q96RJ0 | activation, % at 3 µM | CHO RD-HGA16 TAAR1, Fluo-8 calcium fluorescence; vehicle wells 0%, saturating PEA agonist 100% | hit rate 0.99% among 360,000;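 active = activation above the mean activation of all test compounds in the run plus 3 SD, cut at about 38% in these data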
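Assay system – CHO-derived RD-HGA16 cells with stable Gα16 and human TAAR1 · Compound dosing – one-point dosing at 3 µM (nominal) · Incubation – 17-24 h seeding, 75 min 37 °C dye, 30 min RT · Measured by – kinetic Fluo-8 calcium fluorescence · Control set – DMSO vehicle as 0%, PEA at EC100 as 100% · Repeats – single well for each compound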
NTR1 ag: agonists of human neurotensin receptor NTR1. P30989. NTR1-U2OS beta-arrestin-GFP spot imaging, agonist mode. activation, % at 20 µM. hit rate 0.17% among 330,000. AID 493036;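 active = activation at or above 40% of the spot to cytoplasm intensity ratio, with at least 20 cells analyzed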;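 also: 0% = DMSO without peptide and 100% = 100 nM NTR1 peptide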
Target sequence (P30989 whole entry, looked up): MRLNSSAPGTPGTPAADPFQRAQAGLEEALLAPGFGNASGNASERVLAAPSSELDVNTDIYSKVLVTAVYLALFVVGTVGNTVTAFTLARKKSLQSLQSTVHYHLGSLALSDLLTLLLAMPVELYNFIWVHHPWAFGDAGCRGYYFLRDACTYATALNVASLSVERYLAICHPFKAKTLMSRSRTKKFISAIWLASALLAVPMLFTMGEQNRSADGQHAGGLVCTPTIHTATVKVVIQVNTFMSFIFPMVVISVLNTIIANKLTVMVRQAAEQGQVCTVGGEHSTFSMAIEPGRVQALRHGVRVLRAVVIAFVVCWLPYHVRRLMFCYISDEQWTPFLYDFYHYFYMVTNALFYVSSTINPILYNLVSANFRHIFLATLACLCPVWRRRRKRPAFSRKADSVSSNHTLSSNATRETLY
OX1R antag-2: blocks the human orexin 1 receptor | O43613 | OX1R-expressing cells, FRET antagonist read-out | inhibition, % at 6.6 µM | hit rate 1.8% among 330,000; in the data active = inhibition mostly above about 38%, no sharp cut-off; inactive = mostly below about 40%;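 also: 0% = agonist challenge alone and 100% = reference antagonist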
TAAR1 ag confirm: confirmation of human TAAR1 agonists. shares compounds with TAAR1 agonist. CHO RD-HGA16 TAAR1, Fluo-8 calcium fluorescence; scaled: DMSO 0%, maximal phenethylamine 100%. activation, % at 3 µM. hit rate 82% among 2,400. AID 651783;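 active = activation above a cutoff set at the run's mean compound activation plus 3 SD, cut at about 39% in these data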
Ga16 ag counter: nonselective agonism, TAAR1 counter-screen | shares compounds with TAAR1 agonist | CHO-Ga16 parental, Fluo-8 calcium fluorescence; normalized to maximal ATP response, DMSO zero | activation, % at 3 µM | hit rate 50% among 2,400 | AID 651787;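 active = activation above the run cutoff, the mean activation over all tested wells plus 3 SD, cut at about 12% in these data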;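 also: 0% = DMSO wells and 100% = maximal ATP response on the peak over basal ratio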
TAAR1 desensitize: human TAAR1 agonist that also desensitizes the receptor. CHO RD-HGA16 hTAAR1, Fluo-8 calcium, beta-PEA response inhibition. AID 651951. inhibition, % at 3 µM. shares compounds with TAAR1 agonist. hit rate 46% among 2,400;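 active = inhibition above the run cutoff, the mean inhibition of all test compounds plus 3 SD, cut at about 49% in these data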;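 also: beta-PEA stimulus applied at its EC80; loss of beta-PEA calcium signal after compound pretreatment read as receptor desensitization; 0% = DMSO with beta-PEA at EC80 and 100% = DMSO alone without agonist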
Ga16 nonsel ant: nonselective Ga16 antagonist in TAAR1 agonist counter-screen. shares compounds with TAAR1 agonist. inhibition, % at 3 µM. CHO-Ga16 ATP-induced calcium, Fluo-8 fluorescence. hit rate 39% among 2,400;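 active = inhibition above the plate's mean compound inhibition plus 3 SD, computed per plate, cut at about 22% in these data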;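 also: 0% = EC80 ATP with DMSO and 100% = DMSO wells without ATP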
An asterisk follows results filed as active; . = no result given.

SMILES | OX1R antag-1 | TAAR1 antag | CHO parental Ca | TAAR1 agonist | NTR1 ag | OX1R antag-2 | TAAR1 ag confirm | Ga16 ag counter | TAAR1 desensitize | Ga16 nonsel ant
COC(=O)[C@H](C)N(Cc1ccc(Cl)c(Cl)c1)S(=O)(=O)CCN1CCCC1 | -20 | -5 | -15 | 3 | -2 | 7 | . | . | . | .
CCCCN1CC[C@H]2C=CC[C@@H](C(=O)Nc3ccc(Cl)c(C(F)(F)F)c3)[C@H]2C1=O | 3 | 7 | -7 | 6 | 5 | 44 | . | . | . | .
CC(=O)NC(Cc1c[nH]c2ccccc12)C(=O)OCC(=O)Nc1ccc2c(c1)OCO2 (stereo unspecified) | 13 | 1 | 6 | 2 | 2 | 51 | . | . | . | .
Nc1c(-c2ccccc2)c(CN2CCOCC2)nn1-c1ccc(F)cc1 | -15 | -6 | -17 | 0 | 1 | 19 | . | . | . | .
O=C(c1ccc(N2CCCCC2)c([N+](=O)[O-])c1)N1CCN(c2ccccn2)CC1 | -18 | 15 | -23 | -2 | 0 | 20 | . | . | . | .
CN(Cc1ccccc1)C(=O)c1ccc(Nc2nc(C(N)Cc3ccc(C(F)(F)F)cc3)cs2)nc1 (stereo unspecified) | . | 75* | . | 64* | . | . | 59* | 30* | 63* | 70*
Nc1[nH]c(C(=O)c2ccccc2)c(-c2ccccc2C(F)(F)F)c1C(=O)c1c[nH]c2ccccc12 | . | -22 | . | 3 | . | . | . | . | . | .
O=C(CSc1nc2ccccc2c(=O)n1Cc1ccc(F)cc1)NCc1cccs1 | -23 | 96* | -20 | 95* | 6 | 23 | 92* | 52* | 99* | 68*
CS(=O)(=O)c1ccc2nc(NC(=O)c3ccc(NS(=O)(=O)c4ccc(F)c(F)c4)cc3)sc2c1 | -4 | 6 | 6 | 2 | 1 | 5 | . | . | . | .
CC(C)N1CCC(C)(C(=O)Nc2cccc(Oc3ccccc3)c2)C1 (stereo unspecified) | . | 4 | . | 3 | . | . | . | . | . | .
O=C(Nc1cc(F)c(Br)cc1F)c1ccc(Cl)cc1 | -19 | 70* | -2 | 91* | 0 | 12 | 1 | 8 | 0 | 11
O=C(NCCc1ccccc1)c1ccc(Br)o1 | -9 | 27 | -17 | 67* | 1 | 12 | 77* | 3 | 40 | 1
Cc1ccc(NC(=O)Cc2nn(C)c(=O)c3ccccc23)cc1F | 25 | 24 | 27 | 10 | 0 | 48 | . | . | . | .
Cc1cc2c(cc1C)-n1nnnc1C(N(C)CCc1ccccc1)C(=O)N2 (stereo unspecified) | . | 18 | . | 54* | . | . | 65* | 6 | 36 | 10
CCOC(=O)c1ccc(NC(=O)COc2ccccc2CNCCc2ccccc2)cc1 | -4 | 36 | -2 | 81* | 13 | 7 | 111* | 23* | 85* | 27*
COc1cc(C(c2nnnn2C2CCCC2)N2CCN(C(=O)c3ccco3)CC2)cc(OC)c1OC (stereo unspecified) | -27 | -1 | -19 | -2 | -1 | 8 | . | . | . | .
C=CS(=O)(=O)N(C(=C)C(=O)OC)S(C)(=O)=O | . | -9 | . | 13 | . | . | . | . | . | .
O=C(O)c1cc(-c2cccnc2)nc2ccc(Br)cc12 | -4 | -6 | -3 | 10 | -1 | -6 | . | . | . | .
Oc1c(C(c2ccccc2)N2CCc3ccccc3C2)sc2ncnn12 (stereo unspecified) | -11 | -13 | 0 | 65* | 0 | 5 | 61* | 0 | 26 | 12
NC(=O)c1ccccc1OCc1cccc2ccccc12 | -12 | -3 | -17 | 3 | 2 | 13 | . | . | . | .
O=C(CSc1nc2ccccc2c(=O)n1Cc1ccccc1)NCc1ccco1 | -5 | 79* | -3 | 75* | 5 | 3 | 78* | 47* | 65* | 38*
Brc1ccc(C[n+]2ccccc2)cc1 | -1 | 2 | -10 | 7 | 0 | 45 | . | . | . | .
Fc1ccc2cc(C3=CCCCC3)ncc2c1 | . | -1 | . | -1 | . | . | . | . | . | .
CC1=C(NCCc2ccccc2)CCC1=O | -17 | 60* | -18 | 95* | -1 | 31 | 103* | 4 | 87* | 0
COc1cccc(NC(=O)COC(=O)C2CC(=O)N(c3ccc(C)cc3)C2)c1 (stereo unspecified) | -18 | -18 | -18 | 0 | 1 | 4 | . | . | . | .
SMILES | OX1R antag-1 | TAAR1 antag | CHO parental Ca | TAAR1 agonist | NTR1 ag | OX1R antag-2 | TAAR1 ag confirm | Ga16 ag counter | TAAR1 desensitize | Ga16 nonsel ant
CC(=O)c1ccc(NC(=O)[C@@H]2CCCN2C(=O)OC(C)(C)C)cc1 | -13 | -4 | -15 | 3 | -1 | 17 | . | . | . | .
COc1ccccc1N1CN(CCc2ccccc2)CNC1=S | -5 | 57* | -19 | 83* | -1 | 17 | 101* | 5 | 84* | 1
CCOC(=O)[C@]12CCCC=C1N(Cc1ccc3c(c1)OCO3)C(=O)[C@H](CC(=O)NCc1ccc(OC)c(OC)c1)C2 | . | -6 | . | -2 | . | . | . | . | . | .
CN(C)C1=NC[C@H](Cc2ccccc2)N1CCCC1CCCC1 | -15 | -15 | 3 | 45* | 9 | 16 | 22 | 7 | 20 | 14
C[C@H]1CN([C@@H](C)CO)C(=O)CCCn2cc(nn2)CO[C@@H]1CN(C)S(=O)(=O)c1ccc(Cl)cc1 | . | -28 | . | 2 | . | . | . | . | . | .
O=S(=O)(c1ccc(F)cc1)N1CCCc2nc(-c3ccccc3)ccc21 | . | 8 | . | 0 | . | . | . | . | . | .
Cc1ccc(S(=O)(=O)N2CC3=C(c4ccccc4)CC4(C)C(=O)C(C)(C)CC4=C3C2)cc1 (stereo unspecified) | . | 0 | . | -1 | . | . | . | . | . | .
O=C(NCCc1ccccc1)C1CC(=O)N(CCc2ccccc2)C1 (stereo unspecified) | -17 | -6 | -13 | 44* | -1 | 8 | 68* | 0 | 30 | 8
CCOc1ccc(CC(=NCCc2ccccc2)C2=C(O)CC(C)(C)CC2=O)cc1OCC | -27 | 87* | -13 | 81* | -1 | -6 | 88* | 3 | 79* | 10
COc1ccc(C(=O)/C=C/c2cccc(OCc3ccccc3)c2)cc1CSCC(=O)O | 7 | 15 | -14 | 3 | 1 | 21 | . | . | . | .
C=CC[C@@H](CC(=O)N(CCO)Cc1ccccc1)C(=O)NC[C@H](OC(=O)[C@@H](CC=C)CC(=O)OC(C)(C)C)c1ccccc1 | 0 | 71* | -20 | 63* | 5 | 11 | 69* | 21* | 63* | 30*
COC(=O)C1=C(C)N(Cc2cccc(C(F)(F)F)c2)C(=NCc2ccc3c(c2)OCO3)NC1c1cccc(C(F)(F)F)c1 (stereo unspecified) | . | 34 | . | 40* | . | . | 36 | 13* | 25 | 33*

Compound activity as filed in PubChem.
